# The source made the active and inactive calls. The calls are words filed in the database; no cut-off is given here.
# Key:
# [1] = system: MCF7; test: Induction of apoptosis in human MCF7 cells assessed as PARP cleavage at 1 to 10 uM after 24 hrs by Western blotting analysis; assay type: functional, cell-based
# [2] = Toxicity in CD-1 mouse […] assessed as survival rate at 200 mg/kg, ip administered for 5 days measured after 10 days; assay type: organism-based; parameters: dose 200 mg/kg, route intraperitoneal; conditions: in vivo
# Method in brief: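 Female CD-1 mice (n=3) were given 200 mg/kg ip on 5 consecutive days. They were then monitored for signs of toxicity, with survival followed beyond 10 days after injection. This came after an initial single-dose test at 100 or 200 mg/kg ip with 7-day monitoring.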
# [3] = Cytotoxicity against human SKBR3 cells after 96 hrs by Cell-Titer Blue assay; assay type: functional; conditions: SK-BR-3, 96 h
# [4] = target: Platelet-derived growth factor receptor beta (Homo sapiens, UniProt P09619); test: Inhibition of PDGFRbeta (unknown origin)
# Sequence of Platelet-derived growth factor receptor beta (P09619 whole entry): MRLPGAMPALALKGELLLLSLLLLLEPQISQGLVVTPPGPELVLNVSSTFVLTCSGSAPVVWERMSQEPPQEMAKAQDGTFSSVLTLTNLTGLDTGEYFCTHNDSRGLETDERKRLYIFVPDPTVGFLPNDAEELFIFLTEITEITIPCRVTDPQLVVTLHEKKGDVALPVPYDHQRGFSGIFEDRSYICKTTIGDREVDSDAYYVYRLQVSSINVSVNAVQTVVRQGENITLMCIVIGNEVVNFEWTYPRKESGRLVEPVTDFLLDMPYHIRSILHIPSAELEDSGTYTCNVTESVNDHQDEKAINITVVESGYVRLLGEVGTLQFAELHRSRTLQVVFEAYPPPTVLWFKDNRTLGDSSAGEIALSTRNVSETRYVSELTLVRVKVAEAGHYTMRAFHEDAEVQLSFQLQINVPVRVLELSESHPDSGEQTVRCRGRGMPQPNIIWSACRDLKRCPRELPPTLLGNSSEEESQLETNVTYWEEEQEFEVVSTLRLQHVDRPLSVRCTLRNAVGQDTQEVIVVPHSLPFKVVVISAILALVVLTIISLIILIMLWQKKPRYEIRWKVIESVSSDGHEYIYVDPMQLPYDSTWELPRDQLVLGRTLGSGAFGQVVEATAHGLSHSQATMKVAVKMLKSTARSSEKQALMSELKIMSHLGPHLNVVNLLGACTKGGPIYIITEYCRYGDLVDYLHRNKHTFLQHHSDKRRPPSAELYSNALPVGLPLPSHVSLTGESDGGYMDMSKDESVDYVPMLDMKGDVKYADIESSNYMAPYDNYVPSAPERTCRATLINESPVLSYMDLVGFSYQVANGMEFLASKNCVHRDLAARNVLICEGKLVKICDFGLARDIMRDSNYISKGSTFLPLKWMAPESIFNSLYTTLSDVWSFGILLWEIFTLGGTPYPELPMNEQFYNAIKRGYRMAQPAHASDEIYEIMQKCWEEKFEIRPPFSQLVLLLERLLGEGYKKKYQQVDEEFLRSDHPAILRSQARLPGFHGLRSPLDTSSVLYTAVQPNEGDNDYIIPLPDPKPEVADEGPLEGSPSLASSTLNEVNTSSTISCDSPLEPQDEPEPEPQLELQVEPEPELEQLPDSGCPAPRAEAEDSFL
# [5] = Cytotoxicity against human U87 cells after 96 hrs by Cell-Titer Blue assay; assay type: functional, U-87MG ATCC; conditions: U-87 MG
# [6] = Cytotoxicity against human SNU449 cells after 96 hrs by Cell-Titer Blue assay; assay type: functional; conditions: SNU-449, 96 h
# [7] = target: CDK6/cyclin D1 (Homo sapiens, UniProt Q00534); test: Inhibition of CDK6/cyclinD1 (unknown origin); assay type: protein-complex assay
# Sequence of CDK6/cyclin D1 (P24385 whole entry): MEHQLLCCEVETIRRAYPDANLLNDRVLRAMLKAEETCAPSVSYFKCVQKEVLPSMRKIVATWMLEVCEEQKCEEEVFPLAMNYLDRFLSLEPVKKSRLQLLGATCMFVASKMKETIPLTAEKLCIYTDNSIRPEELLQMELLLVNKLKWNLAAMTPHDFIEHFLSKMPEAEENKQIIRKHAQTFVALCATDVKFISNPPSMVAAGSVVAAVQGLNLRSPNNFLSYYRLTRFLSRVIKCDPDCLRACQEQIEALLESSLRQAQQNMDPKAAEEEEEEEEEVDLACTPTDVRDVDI
# Sequence of CDK6/cyclin D1 (Q00534 whole entry): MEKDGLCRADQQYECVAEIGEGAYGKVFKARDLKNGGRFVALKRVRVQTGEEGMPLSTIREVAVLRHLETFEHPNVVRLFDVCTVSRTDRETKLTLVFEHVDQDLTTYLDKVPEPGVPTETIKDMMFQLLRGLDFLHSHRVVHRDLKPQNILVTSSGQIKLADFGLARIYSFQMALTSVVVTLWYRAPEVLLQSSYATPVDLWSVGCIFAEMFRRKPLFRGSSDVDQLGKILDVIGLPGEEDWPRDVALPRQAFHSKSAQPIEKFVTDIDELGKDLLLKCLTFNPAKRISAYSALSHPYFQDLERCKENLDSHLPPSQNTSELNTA
# [8] = system: SK-OV-3; test: Cytotoxicity against human SKOV3 cells after 96 hrs by Cell-Titer Blue assay; assay type: functional; conditions: SK-OV-3, 96 h
# [9] = system: MDA-MB-231; test: Antitumor activity against human MDA-MB-231 cells xenografted in NCR nude mouse assessed as decrease in tumor weight at 50 mg/kg, ip […] administered on alternative days measured every 2 days up to 21 days; assay type: functional, organism-based; parameters: dose 50 mg/kg
# Method in brief: (§1)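 MDA-MB-231 cells orthotopically implanted into mammary fat pads of 6–8 week old female nude mice (n=11 per group). Dosing began when average tumour volume reached 100 mm3. Lactate salt in PBS or vehicle was given intraperitoneally every other day (Q2D). Tumour volumes and body weights were recorded every 2 days over 21 days; mean ± SEM.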
# [10] = system: MDA-MB-231; test: Antitumor activity against ip dosed human MDA-MB-231 cells xenografted in NCR nude mouse assessed as inhibition of tumor growth administered as […] on alternative days measured every 2 days up to 21 days; assay type: functional, organism-based; method in brief: as §1
# [11] = system: MCF7; test: Induction of apoptosis in human MCF7 cells assessed as PARP cleavage after 24 hrs by Western blotting analysis; assay type: functional, cell-based
# [12] = system: NCI-H417; test: Cytotoxicity against human NCI-N417 cells after 96 hrs by Cell-Titer Blue assay; assay type: functional; conditions: NCI-H417, 96 h
# [13] = Cytotoxicity against human Z138C cells after 96 hrs by Cell-Titer Blue assay; assay type: functional
smiles,measurement,setting,value
CN1CCN(c2ccc(Nc3ncc4cc(C#N)c(=O)n(C5CCCC5)c4n3)cc2)CC1 [NARAZACICLIB],Activity,[1],Active
same,survival at 240 h,[2],100%
same,GI50,[3],150 nM
same,IC50,[4],26 nM
same,GI50,[5],100 nM
same,GI50,[6],750 nM
same,IC50,[7],9.82 nM
same,GI50,[8],750 nM
same,Activity,[9],Active
same,inhibition,[10],Dose-dependent effect
same,Activity,[11],Dose-dependent effect
same,GI50,[12],250 nM
same,GI50,[13],25 nM
